# Test results reported in the RNAGym collection of RNA variant scans (doi:10.1002/anie.201605470).
# B1: Osa-1-4 twister ribozyme (parent)
# chain: CCGCCUAACACUGCCAAUGCCGGUCCCAAGCCCGGAUAAAAGUGGAGGGGGCGG
# Variants of: B1
# Assay: self-cleavage, relative activity (ratio to wild type); higher = more cleavage; co-transcriptional
# How it was run: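 For each read, cleavage status was taken from whether upstream sequence was present. The reads came from an Oryza sativa twister ribozyme of 54 nucleotides, whose DNA template was synthesised with 97 % wild-type base and 1 % of each other base at the 48 positions downstream of the cleavage site. The template was transcribed in vitro at 37 °C for 2 h with co-transcriptional self-cleavage, and the RNA was reverse-transcribed using a template-switching oligonucleotide, PCR-amplified and deep-sequenced. Relative activity is the fraction cleaved normalised to wild type.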
row,Variant,self-cleavage
1,G23U G44U,0.06
2,G23U G44A,0.04
3,G23U G44C,0.05
4,C25A C32G,0.05
5,C25A C32A,0.08
6,C25A C32U,0.04
7,C25A G22C,0.03
8,C25A G22A,0.15
9,C25A G22U,0.07
10,G23U G50C,0.05
11,G23U G50U,0.06
12,G23U G50A,0.05
13,U24A U37C,0.28
14,U24A U37A,0.34
15,U24A U37G,0.49
16,G23U G42U,0.04
17,G23U G42A,0.05
18,G23U G42C,0.03
19,G23C G54A,0.06
20,G23C G54C,0.05
21,G23C G54U,0.06

row,Variant,self-cleavage
1,G23U U24G,0.02
2,G23U U24A,0.04
3,G23U U24C,0.03
4,G23C G53U,0.04
5,G23C G53A,0.04
6,G23C G53C,0.02
7,C25A C52G,0.17
8,C25A C52U,0.17
9,C25A C52A,0.14
10,C25A C26A,0.04
11,C25A C26U,0.08
12,C25A C26G,0.05
13,G23U G54U,0.2
14,G23U G54A,0.09
15,G23U G54C,0.08
16,G23C U43C,0.05
17,G23C U43G,0.06
18,G23C U43A,0.05
19,C25A,0.2
20,C25A C9G,0.08
21,C25A C9U,0.06

row,Variant,self-cleavage
1,C25A C9A,0.05
2,G23U G34A,0.04
3,G23U G34C,0.04
4,G23U G34U,0.05
5,U24G,0.03
6,U24A,0.42
7,U24C,0.53
8,G23U U18A,0.1
9,G23U U18G,0.14
10,G23U U18C,0.1
11,G23C U24G,0.01
12,G23C U24C,0.04
13,G23C U24A,0.03
14,U24G U43C,0.03
15,U24G U43A,0.03
16,U24G U43G,0.07
17,G23C U18A,0.06
18,G23C U18C,0.14
19,G23C U18G,0.06
20,C25A G47A,0.04
21,C25A G19U,0.04

row,Variant,self-cleavage
1,C25A G19A,0.06
2,C25A G19C,0.03
3,C25A C31U,0.03
4,C25A C31A,0.04
5,C25A C31G,0.03
6,U24A U43C,0.07
7,U24A U43A,0.07
8,U24A U43G,0.05
9,G23U G45U,0.03
10,G23U G45A,0.04
11,G23U G45C,0.03
12,G23U G47U,0.04
13,G23U G47A,0.03
14,G23U G47C,0.03
15,G23U G51A,0.05
16,G23U G51C,0.04
17,G23U G51U,0.04
18,C25A G34C,0.06
19,C25A G34U,0.11
20,C25A G34A,0.11
